We go through 16 molecules from ChEMBL document CHEMBL1125109, “High potency dipeptide sweeteners. 1. L-aspartyl-D-phenylglycine esters” (J Med Chem, 1990).

A short description of this assay: Sweetness potency relative to 5-10% of sucrose. The assay is classed as functional. The method in brief: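 Human taste panel: five to ten expert male panelists tasted and spat 10 mL of sweetener solution, rating sweetness potency and quality against five sucrose standards (0.04 M/1.4% to 0.35 M/12.0%). Test solution generally equivalent to 5–10% sucrose. Potency = equi-sweet sucrose concentration divided by actual sweetener concentration; mean ± 95% confidence limit. Acute oral rat toxicity tested first.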
As to `CC1(OC(=O)[C@H](NC(=O)[C@@H](N)CC(=O)O)c2ccccc2)CC2CCC1C2` (stereo partly specified), the Potency stood at 40.
For `CC12CCC(C1)C(C)(C)C2OC(=O)[C@H](NC(=O)[C@@H](N)CC(=O)O)c1ccc(O)cc1` (stereo partly specified) the value was 420; for `COC(=O)C(NC(=O)[C@@H](N)CC(=O)O)C(=O)O[C@@H]1C(C)(C)C2CC[C@]1(C)C2` (stereo partly specified), 50000; for `CC1CCCC(C)C1OC(=O)[C@H](NC(=O)[C@@H](N)CC(=O)O)c1ccccc1` (stereo partly specified), 210.
As to `CC1(C)CCC(C)(C)C1OC(=O)[C@H](NC(=O)[C@@H](N)CC(=O)O)c1ccccc1`, the Potency stood at 190.
For `CC1(C)C2CCC1(C)C(OC(=O)[C@H](NC(=O)[C@@H](N)CC(=O)O)c1ccccc1)C2` (stereo partly specified) the value was 0.
In turn, `N[C@@H](CC(=O)O)C(=O)N[C@@H](C(=O)OC1CC2CCC1C2)c1ccccc1` (stereo in doubt; 26) came in with a Potency of 20.
For `CC1CCC(C)C1OC(=O)[C@H](NC(=O)[C@@H](N)CC(=O)O)c1ccccc1` (stereo partly specified) the value was 380.
For `CC1(C)C2CC[C@](C)(C2)[C@@H]1OC(=O)[C@H](NC(=O)[C@@H](N)CC(=O)O)c1ccccc1` (stereo in doubt; 29) the value was 1200; for `CC1(C)SC(C)(C)C1OC(=O)[C@H](NC(=O)[C@@H](N)CC(=O)O)c1ccccc1`, 300.
Regarding `CC12CC(O)C(C1)C(C)(C)C2OC(=O)[C@H](NC(=O)[C@@H](N)CC(=O)O)c1ccccc1` (stereo partly specified), the Potency came out at 100.
In the case of `CC12CCC(O1)C(C)(C)C2COC(=O)[C@H](NC(=O)[C@@H](N)CC(=O)O)c1ccccc1` (stereo partly specified) it was 0; in that of `CC12CCC(C1)C(C)(C)C2OC(=O)[C@H](NC(=O)[C@@H](N)CC(=O)O)c1ccccc1F` (stereo partly specified), 720; in that of `CC(OC(=O)[C@H](NC(=O)[C@@H](N)CC(=O)O)c1ccccc1)C(C)(C)C` (stereo partly specified), 30.
For `N[C@@H](CC(=O)O)C(=O)N[C@@H](C(=O)OC1C2CC3COC1C3C2)c1ccccc1` (stereo partly specified) the value was 80.
In turn, `N[C@@H](CC(=O)O)C(=O)N[C@@H](C(=O)OC1CC2CCC1C2)c1ccccc1` (stereo in doubt; 28) registered a Potency of 180.
